From ChEMBL document CHEMBL3797175, “Discovery of 6-(difluoro(6-(4-fluorophenyl)-[1,2,4]triazolo[4,3-b][1,2,4]triazin-3-yl)methyl)quinoline as a highly potent and selective c-Met inhibitor” (Eur J Med Chem, 2016)
Calls of active or inactive are those of the source. No cut-off for these calls is given here.

What was measured:
[1] = Selectivity ratio of IC50 for human NCI-HCC827 cells to IC50 for mouse BAF3 cells expressing TPR-MET; type: ADME, cell-based
Procedure, shortened: (§1)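 Each cell line was seeded in 96-well plates, then exposed the next day to a range of compound concentrations for 72 h. Growth was read by SRB or MTT assay, and IC50 was fitted by a four-parameter concentration-response curve. Each concentration was run at least in triplicate, in at least 2 experiments. BaF3/TPR-Met are murine pre-B BaF3 cells transfected with TPR-MET cDNA and selected in puromycin.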

[2] = Selectivity ratio of IC50 for human SGC7901 cells to IC50 for mouse BAF3 cells expressing TPR-MET; type: ADME, cell-based; procedure, shortened: as §1
[3] = Antitumor activity against human MKN45 cells xenografted in athymic nude mouse assessed as tumor growth inhibition at 25 mg/kg, po bid for 21 days measured twice a week during compound dosing relative to control; type: functional; conditions: MKN-45, po, 504 h, read-out: TGI
Procedure, shortened: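 Nude mice bearing s.c. tumours. Cells were first grown s.c. to 700–800 mm³, then 1.5 mm³ fragments were transplanted s.c. into the right flank. Mice were randomised at 100–200 mm³ (n=6 treated, n=12 vehicle) and dosed orally twice daily for 21 days. Caliper measurement twice weekly; TV = length×width²/2. TGI taken on the final day versus vehicle; Student's t test.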

[4] = Selectivity ratio of IC50 for human NCI-HCC827 cells to IC50 for human MKN45 cells; type: ADME, cell-based; conditions: mkn-45
Procedure, shortened: (§2)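 Both IC50s in each ratio come from one proliferation assay. Cells were seeded and exposed the next day to a range of concentrations for 72 h, then read by SRB or MTT. IC50s were fitted by four-parameter concentration–response, with each concentration at least in triplicate and at least 2 experiments. BaF3/TPR-Met is murine pre-B BaF3 transfected with TPR-MET and puromycin-selected.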

[5] = system: NCI-H358; test: Antiproliferative activity against human NCI-H358 cells after 72 hrs by SRB or MTT assay; type: functional, cell-based; conditions: NCI-H358, 72 h
Procedure, shortened: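 Cells seeded, exposed next day to a range of concentrations for 72 h. Growth read by sulforhodamine B or MTT. IC50 from four-parameter concentration-response fit. Each concentration tested at least in triplicate, with at least 2 experiments.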

[6] = biological target: T1, Hepatocyte growth factor receptor (Homo sapiens, UniProt P08581); test: Inhibition of c-Met in human NCI-H441 cells assessed as inhibition of HGF-induced cell invasion after 24 hrs by crystal violet staining based microscopic analysis
Procedure, shortened: (§3)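 NCI-H441 cells, 1.5×10^5 in serum-free medium, placed in upper Transwell chamber (8 µm pores; Matrigel-coated for invasion). Lower chamber serum-free medium ± HGF 100 ng/mL, with compound. After 24 h at 37 °C, non-migrated cells removed. Traversed cells stained with 0.1% crystal violet 15 min and imaged in 5 fields per filter. Three independent experiments.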

[7] = Selectivity ratio of IC50 for human AGS cells to IC50 for human MKN45 cells; type: ADME, cell-based; procedure, shortened: as §2
[8] = Selectivity ratio of IC50 for human SNU16 cells to IC50 for mouse BAF3 cells expressing TPR-MET; type: ADME, cell-based
[9] = Selectivity ratio of IC50 for human 786-0 cells to IC50 for human MKN45 cells; type: ADME, cell-based; conditions: mkn-45; procedure, shortened: as §2
[10] = Selectivity ratio of IC50 for human PANC1 cells to IC50 for human EBC1 cells; type: ADME, cell-based; conditions: panc-1; procedure, shortened: as §1
[11] = biological target: Receptor tyrosine-protein kinase erbB-2 (Homo sapiens) (UniProt P04626); test: Inhibition of recombinant ERBB2 (unknown origin) using poly (Glu, Tyr) 4:1 as substrate at 1000 nM incubated for 60 mins by ELISA relative to control
Procedure, shortened: (§4)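 Recombinant tyrosine kinases assayed on wells precoated with poly(Glu,Tyr)4:1 (20 µg/mL). ATP 10 µmol/L in HEPES pH 7.4 buffer with MgCl2, MnCl2, Na3VO4 and DTT; compound in 1% DMSO, 1% DMSO as control. Reaction 60 min at 37 °C. Phosphotyrosine detected with PY99 and HRP anti-mouse, o-phenylenediamine, A490. Inhibition % relative to control; two experiments.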

[12] = Selectivity ratio of IC50 for human MGC803 cells to IC50 for human EBC1 cells; type: ADME, cell-based; conditions: mgc-803; procedure, shortened: as §2
[13] = Tmax in Sprague-Dawley rat at 10 mg/kg, po administered as single dose; type: ADME, organism-based; conditions: in vivo
Procedure, shortened: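 Male Sprague-Dawley rats (n=3), single dose. IV 2 mg/kg in 1% DMA/9% Cremophor/90% saline; PO 10 mg/kg in 0.5% CMC-Na. For one compound, IV 10 mg/kg in DMSO/Tween 80/PEG40 and PO 10 mg/kg in 10% DMSO/5% Tween 80/85% saline.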

[14] = biological target: T1, Hepatocyte growth factor receptor; test: Inhibition of c-Met in human NCI-H441 cells assessed as inhibition of HGF-induced cell migration after 24 hrs by crystal violet staining based microscopic analysis; procedure, shortened: as §3
[15] = Selectivity ratio of IC50 for human SPCA4 cells to IC50 for mouse BAF3 cells expressing TPR-MET; type: ADME, cell-based; conditions: SPCA4 cells versus BAF3 cells expressing TPR-MET
[16] = biological target: Proto-oncogene tyrosine-protein kinase receptor Ret (Homo sapiens) (UniProt P07949); test: Inhibition of recombinant RET (unknown origin) using poly (Glu, Tyr) 4:1 as substrate at 1000 nM incubated for 60 mins by ELISA relative to control; procedure, shortened: as §4
[17] = Selectivity ratio of IC50 for human PANC1 cells to IC50 for human MKN45 cells; type: ADME, cell-based; conditions: panc-1; procedure, shortened: as §1
[18] = Selectivity ratio of IC50 for human Calu3 cells to IC50 for human MKN45 cells; type: ADME, cell-based; conditions: mkn-45; procedure, shortened: as §2
[19] = Selectivity ratio of IC50 for human NCI-H1299 cells to IC50 for mouse BAF3 cells expressing TPR-MET; type: ADME, cell-based; procedure, shortened: as §2
[20] = Selectivity ratio of IC50 for human NCI-H226 cells to IC50 for human MKN45 cells; type: ADME, cell-based; procedure, shortened: as §2
[21] = biological target: TPR/MET fusion protein (Mus musculus) (UniProt P16056+F6ZDS4); test: Inhibition of TPR-MET phosphorylation in mouse BAF3 cells at 10 nM after 1 hr by Western blot analysis; type: cell-based
Procedure, shortened: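 BaF3 stably expressing TPR-MET (puromycin-selected), grown with IL-3-conditioned medium. Treated 1 h at 37 °C, lysed in SDS sample buffer. 10% SDS-PAGE and immunoblot for phospho-c-Met, phospho-ERK1/2, phospho-AKT and totals; ECL detection.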

[22] = Selectivity ratio of IC50 for human NCI-H358 cells to IC50 for human EBC1 cells; type: ADME, cell-based; procedure, shortened: as §2
[23] = Selectivity ratio of IC50 for human BGC823 cells to IC50 for mouse BAF3 cells expressing TPR-MET; type: ADME, cell-based; procedure, shortened: as §2
[24] = Selectivity ratio of IC50 for human SMMC7721 cells to IC50 for mouse BAF3 cells expressing TPR-MET; type: ADME, cell-based
[25] = Selectivity ratio of IC50 for human MDA-MB-231 cells to IC50 for human EBC1 cells; type: ADME, cell-based; procedure, shortened: as §2
[26] = Selectivity ratio of IC50 for human SPCA1 cells to IC50 for mouse BAF3 cells expressing TPR-MET; type: ADME, cell-based; conditions: SPCA1 cells versus BAF3 cells expressing TPR-MET
[27] = Selectivity ratio of IC50 for human SMMC7721 cells to IC50 for human EBC1 cells; type: ADME, cell-based; conditions: smmc-7721; procedure, shortened: as §1

T1 sequence (P08581 whole entry): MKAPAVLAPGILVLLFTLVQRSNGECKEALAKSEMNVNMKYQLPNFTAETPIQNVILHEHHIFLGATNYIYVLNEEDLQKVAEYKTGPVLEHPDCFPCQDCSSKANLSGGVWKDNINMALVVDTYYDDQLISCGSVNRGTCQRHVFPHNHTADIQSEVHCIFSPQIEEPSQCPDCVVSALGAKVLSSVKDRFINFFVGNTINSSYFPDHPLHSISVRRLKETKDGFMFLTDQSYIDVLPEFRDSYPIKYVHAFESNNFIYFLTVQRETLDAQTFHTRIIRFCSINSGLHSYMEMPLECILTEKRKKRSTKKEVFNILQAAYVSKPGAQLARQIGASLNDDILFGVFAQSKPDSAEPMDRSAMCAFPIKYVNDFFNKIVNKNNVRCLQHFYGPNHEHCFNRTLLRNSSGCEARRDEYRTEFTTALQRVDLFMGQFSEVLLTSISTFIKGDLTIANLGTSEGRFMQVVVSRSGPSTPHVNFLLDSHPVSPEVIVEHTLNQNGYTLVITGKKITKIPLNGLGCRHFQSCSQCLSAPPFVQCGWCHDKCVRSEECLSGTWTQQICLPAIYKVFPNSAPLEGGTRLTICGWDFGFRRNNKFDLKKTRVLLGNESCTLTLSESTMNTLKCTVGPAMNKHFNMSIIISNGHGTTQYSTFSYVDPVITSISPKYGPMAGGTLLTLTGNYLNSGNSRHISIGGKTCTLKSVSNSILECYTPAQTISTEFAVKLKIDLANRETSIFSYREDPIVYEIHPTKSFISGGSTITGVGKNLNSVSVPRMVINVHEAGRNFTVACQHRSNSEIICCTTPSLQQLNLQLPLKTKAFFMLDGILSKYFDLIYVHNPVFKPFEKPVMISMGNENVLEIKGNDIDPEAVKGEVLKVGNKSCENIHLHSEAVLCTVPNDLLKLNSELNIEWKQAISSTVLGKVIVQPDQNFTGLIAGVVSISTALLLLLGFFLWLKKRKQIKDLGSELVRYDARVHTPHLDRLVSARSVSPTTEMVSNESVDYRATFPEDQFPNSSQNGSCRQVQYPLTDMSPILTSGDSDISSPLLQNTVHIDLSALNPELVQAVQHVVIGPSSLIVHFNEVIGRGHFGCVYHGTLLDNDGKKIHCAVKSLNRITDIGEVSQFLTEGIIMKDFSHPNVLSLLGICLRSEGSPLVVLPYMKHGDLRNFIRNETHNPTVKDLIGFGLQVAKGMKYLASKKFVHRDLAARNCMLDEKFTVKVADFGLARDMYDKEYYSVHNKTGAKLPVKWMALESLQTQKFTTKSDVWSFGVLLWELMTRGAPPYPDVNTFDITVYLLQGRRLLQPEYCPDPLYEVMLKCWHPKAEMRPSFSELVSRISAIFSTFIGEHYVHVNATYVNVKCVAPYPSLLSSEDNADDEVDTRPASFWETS
Sequence of Receptor tyrosine-protein kinase erbB-2 (Homo sapiens) (P04626 whole entry): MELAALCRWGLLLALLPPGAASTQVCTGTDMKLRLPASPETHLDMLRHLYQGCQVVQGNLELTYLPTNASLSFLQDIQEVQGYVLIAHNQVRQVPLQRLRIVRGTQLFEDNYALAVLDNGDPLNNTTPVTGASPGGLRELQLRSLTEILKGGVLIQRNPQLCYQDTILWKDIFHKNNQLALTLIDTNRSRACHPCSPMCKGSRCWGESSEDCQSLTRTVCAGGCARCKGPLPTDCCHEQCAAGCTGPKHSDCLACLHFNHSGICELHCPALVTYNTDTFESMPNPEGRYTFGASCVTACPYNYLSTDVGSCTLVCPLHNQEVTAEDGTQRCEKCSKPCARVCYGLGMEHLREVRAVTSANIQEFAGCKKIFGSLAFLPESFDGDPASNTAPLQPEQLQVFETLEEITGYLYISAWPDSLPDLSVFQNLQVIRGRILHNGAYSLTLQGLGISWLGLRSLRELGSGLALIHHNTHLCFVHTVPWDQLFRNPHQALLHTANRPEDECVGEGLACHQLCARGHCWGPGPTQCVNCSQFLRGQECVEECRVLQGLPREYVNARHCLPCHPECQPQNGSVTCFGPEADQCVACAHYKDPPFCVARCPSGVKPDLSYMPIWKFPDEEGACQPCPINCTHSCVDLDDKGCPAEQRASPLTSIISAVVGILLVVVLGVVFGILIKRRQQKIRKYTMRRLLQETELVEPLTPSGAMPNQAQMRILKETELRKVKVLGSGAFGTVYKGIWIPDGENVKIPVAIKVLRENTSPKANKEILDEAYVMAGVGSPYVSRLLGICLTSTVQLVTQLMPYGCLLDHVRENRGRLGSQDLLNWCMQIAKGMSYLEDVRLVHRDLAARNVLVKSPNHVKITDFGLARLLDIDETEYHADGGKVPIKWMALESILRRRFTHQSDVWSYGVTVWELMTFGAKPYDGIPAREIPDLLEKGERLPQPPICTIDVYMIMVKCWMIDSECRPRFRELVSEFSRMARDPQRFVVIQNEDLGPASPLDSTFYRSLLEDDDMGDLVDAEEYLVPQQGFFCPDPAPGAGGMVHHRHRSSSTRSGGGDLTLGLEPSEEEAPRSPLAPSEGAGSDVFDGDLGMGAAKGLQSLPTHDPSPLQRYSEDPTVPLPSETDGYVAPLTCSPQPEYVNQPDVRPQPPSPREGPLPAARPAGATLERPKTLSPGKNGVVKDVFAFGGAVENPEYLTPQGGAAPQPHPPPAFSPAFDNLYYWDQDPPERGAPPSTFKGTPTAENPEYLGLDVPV
Sequence of Proto-oncogene tyrosine-protein kinase receptor Ret (Homo sapiens) (P07949 whole entry): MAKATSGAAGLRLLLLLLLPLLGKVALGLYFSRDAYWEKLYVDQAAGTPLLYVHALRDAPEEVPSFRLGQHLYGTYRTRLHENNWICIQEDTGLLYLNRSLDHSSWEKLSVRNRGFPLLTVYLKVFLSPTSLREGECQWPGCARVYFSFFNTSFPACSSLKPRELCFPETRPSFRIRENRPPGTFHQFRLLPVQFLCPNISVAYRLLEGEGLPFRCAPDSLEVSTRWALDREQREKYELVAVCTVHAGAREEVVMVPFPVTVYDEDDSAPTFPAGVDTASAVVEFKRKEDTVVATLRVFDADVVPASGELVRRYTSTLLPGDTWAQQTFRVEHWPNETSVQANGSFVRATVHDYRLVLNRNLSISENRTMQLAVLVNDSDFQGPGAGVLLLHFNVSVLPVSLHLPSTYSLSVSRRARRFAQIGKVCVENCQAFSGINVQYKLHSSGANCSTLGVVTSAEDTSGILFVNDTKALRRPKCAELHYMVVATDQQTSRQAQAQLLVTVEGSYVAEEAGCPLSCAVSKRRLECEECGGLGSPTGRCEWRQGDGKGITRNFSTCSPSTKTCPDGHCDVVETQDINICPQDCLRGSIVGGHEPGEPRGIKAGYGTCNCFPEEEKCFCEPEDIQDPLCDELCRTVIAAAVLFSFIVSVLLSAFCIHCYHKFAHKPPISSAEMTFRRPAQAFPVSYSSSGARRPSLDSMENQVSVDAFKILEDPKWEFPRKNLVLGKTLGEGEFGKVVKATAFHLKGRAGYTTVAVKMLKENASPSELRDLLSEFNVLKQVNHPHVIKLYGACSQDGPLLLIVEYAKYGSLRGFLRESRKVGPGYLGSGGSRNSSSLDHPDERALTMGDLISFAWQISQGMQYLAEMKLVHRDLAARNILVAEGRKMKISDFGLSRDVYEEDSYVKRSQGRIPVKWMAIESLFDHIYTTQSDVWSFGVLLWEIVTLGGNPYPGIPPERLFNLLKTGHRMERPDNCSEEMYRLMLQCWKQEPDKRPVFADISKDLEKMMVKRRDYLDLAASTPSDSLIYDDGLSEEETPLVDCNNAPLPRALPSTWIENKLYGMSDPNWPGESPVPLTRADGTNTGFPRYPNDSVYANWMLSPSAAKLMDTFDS

IC50 [5]: > 10 µM
inhibition [6]: Dose-dependent effect
inhibition [11]: 31.5%
Tmax [13]: 1 h
inhibition [14]: Dose-dependent effect
inhibition [16]: 29.9%
inhibition [21]: Active
Structure (SMILES): Fc1ccc(-c2cnc3nnc(C(F)(F)c4ccc5ncccc5c4)n3n2)cc1
Ratio IC50 [1]: 10000
Ratio IC50 [2]: > 10000
inhibition in vivo at 25 mg/kg [3]: 96.5%
Ratio IC50 [4]: 10000
Ratio IC50 [7]: 10000
Ratio IC50 [8]: 10000
Ratio IC50 [9]: 10000
Ratio IC50 [10]: 10000
Ratio IC50 [12]: > 10000
selectivity ratio [15]: > 10000
Ratio IC50 [17]: 10000
Ratio IC50 [18]: > 10000
Ratio IC50 [19]: 10000
Ratio IC50 [20]: > 10000
Ratio IC50 [22]: 10000
Ratio IC50 [23]: > 10000
Ratio IC50 [24]: 10000
Ratio IC50 [25]: > 10000
selectivity ratio [26]: > 10000
Ratio IC50 [27]: 10000
